The test system of data set [1] is Staphylococcus aureus. Nature of the data set: Antibacterial activity against methicillin-resistant Staphylococcus aureus CEMTC 1732 assessed as bacterial growth inhibition by CLSI protocol based serial microdilution method. The class given is functional.
In another data set the test system is Pseudomonas aeruginosa. Nature of the data set: Bactericidal activity against Pseudomonas aeruginosa ATCC 9027 assessed as reduction in colony forming unit at 2.5 ug/ml measured at 4 hrs by time kill assay relative to control. The class given is functional. Further details: scale not given: the % may be the effect or the level left. The following applies: dose 2.5 µg/ml. An outline of the steps:
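Overnight Pseudomonas aeruginosa culture adjusted in Mueller–Hinton broth to about 2.5 × 10⁵ CFU/mL. Compound added at 2.5, 5 or 10 µg/mL, then incubated at 37 °C with shaking (580 rpm) for 22 h. Viable colonies counted on plates at 2, 4, 6, 8 and 22 h. Quantification limit 100 CFU/mL; triplicate.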

Data set [2] concerns Staphylococcus aureus. Put plainly: Bactericidal activity against […] Staphylococcus aureus ATCC 25923 assessed as reduction in colony forming unit at 5 ug/ml measured at 4 hrs by time kill assay relative to control. Further details: scale not given: the % may be the effect or the level left. Particulars: dose 5 µg/ml. The class given is functional. An outline of the steps: (§1)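 S. aureus overnight culture was adjusted in MHB to ~8 × 10⁵ CFU/mL. Compound was added and the mixture incubated at 37 °C with shaking (580 rpm) for 22 h. Aliquots were plated for colony counts at 2, 4, 6, 8 and 22 h, with a quantification limit of 100 CFU/mL. Runs were done in triplicate.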

Data set [3] concerns Staphylococcus aureus. Put plainly: Bactericidal activity against […] Staphylococcus aureus ATCC 25923 assessed as reduction in colony forming unit at 2.5 ug/ml measured at 2 hrs by time kill assay relative to control. It counts as functional. Further details: scale not given: the % may be the effect or the level left. The following applies: dose 2.5 µg/ml. In a few lines:
as §1

The nature of data set [4]: Selectivity index, ratio of CC50 for HEK293T cells assessed as reduction in cell viability measured after 24 hrs by MTT assay to MIC for Candida albicans CEMTC 34 assessed as bacterial growth inhibition by CLSI protocol based serial microdilution method. Particulars: human, read-out: Selectivity Index. The class given is toxicity. In a few lines:
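SI = CC₅₀ (HEK293T) / MIC. HEK293T cells were seeded at 20,000/well overnight, then exposed to 10–250 µg/mL in IMDM with 10% FBS for 24 h. MTT was added for 4 h, solubilised with SDS-HCl, and read at 570 nm; duplicates, ≥2 independent runs. MIC came from two-fold dilutions in Sabouraud dextrose broth at ~5 × 10⁵ CFU/mL, 37 °C with shaking, read at 595 nm, in duplicate.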

`CCCCCCCCCCCC[N+]12CC[N+](CCC[N+]34CC[N+](CCCCCCCCCCCC)(CC3)CC4)(CC1)CC2`: the MIC in the data set on Staphylococcus aureus [1] was found to be 0.5 µg/mL. Further, the Activity result with Pseudomonas aeruginosa is “>=99.9%”.

With `CCCCCCCCCCCC[N+]12CC[N+](Cc3ccccc3C[N+]34CC[N+](CCCCCCCCCCCC)(CC3)CC4)(CC1)CC2`, the MIC with Staphylococcus aureus [1] was found to be 0.5 µg/mL. Further, the figures for the Activity result in the data set with Pseudomonas aeruginosa, with Staphylococcus aureus [2] and with Staphylococcus aureus [3] were “>=99.9%”, 99.9% and “>=99%”, respectively. Moreover, the selectivity ratio at 24 h in data set [4] was found to be 1.

Source of the values: ChEMBL document CHEMBL4715780, “Biological evaluation of tetracationic compounds based on two 1,4-diazabicyclo[2.2.2]octane moieties connected by different linkers” (Bioorg Med Chem, 2016).
